IC50 and ED50 data for 58 compounds are collected here from ChEMBL document CHEMBL3228032, “Aryloxyalkyloxy- and aralkyloxy-4-hydroxy-3-nitrocoumarins which inhibit histamine release in the rat and also antagonize the effects of a slow reacting substance of anaphylaxis” (J Med Chem, 1979).

For one assay, the system named is Ileum. As to the kind of experiment: Antagonism of slow reacting substance of anaphylaxis-induced effect in guinea pig ileum. It counts as functional, tissue-based. Conditions: Cavia porcellus. In outline: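 SRS-A standard: heated supernatant of pooled rat peritoneal fluid taken 5 min after antigen challenge in passive peritoneal anaphylaxis. Assayed on isolated terminal guinea pig ileum in 4 mL Tyrode's with atropine 5 × 10⁻⁷ M and mepyramine maleate 10⁻⁶ M. Antagonist in water added 30 s before a submaximal SRS-A dose. At least three concentrations, more than one ileum. Bath concentration for 50% inhibition taken from log concentration-inhibition curve, by eye or best-fit line with 95% confidence limits.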
On to `O=C(O)c1ccc(OCCCOc2ccc3c(O)c([N+](=O)[O-])c(=O)oc3c2)cc1`, for which the IC50 is over 20 µM.
As for `O=c1oc2cccc(OCCCOc3ccccc3)c2c(O)c1[N+](=O)[O-]`, the IC50 was 18 µM.
For the compound `O=c1oc2cccc(OCCCCOc3ccccc3)c2c(O)c1[N+](=O)[O-]`, the IC50 is over 10 µM.
On the same count and under the same terms, the value for `O=c1oc2ccc(OCCOc3ccccc3)cc2c(O)c1[N+](=O)[O-]` was 17 µM; that for `O=c1oc2ccc(OCCCOc3ccccc3)cc2c(O)c1[N+](=O)[O-]` was 2.3 µM; that for `O=c1oc2ccc(OCCCCCOc3ccccc3)cc2c(O)c1[N+](=O)[O-]` was 2 µM.
Same read-out and setting: to `O=c1oc2ccc(OCCCCCCOc3ccccc3)cc2c(O)c1[N+](=O)[O-]` belongs 0.78 µM.
On the same count and under the same terms, to `O=c1oc2cc(OCCOc3ccccc3)ccc2c(O)c1[N+](=O)[O-]` belongs over 10 µM; to `O=c1oc2cc(OCCCOc3ccccc3)ccc2c(O)c1[N+](=O)[O-]`, 1.6 µM; to `O=c1oc2cc(OCCCCOc3ccccc3)ccc2c(O)c1[N+](=O)[O-]`, 3.6 µM.
`O=c1oc2cc(OCCCCCOc3ccccc3)ccc2c(O)c1[N+](=O)[O-]`: the IC50 stood at 8.4 µM.
Same read-out and setting: the value for `O=c1oc2cc(OCCCCCCOc3ccccc3)ccc2c(O)c1[N+](=O)[O-]` was over 20 µM; that for `O=c1oc2c(OCCCOc3ccccc3)cccc2c(O)c1[N+](=O)[O-]` was over 20 µM; that for `O=c1oc2cccc(OCCCc3ccccc3)c2c(O)c1[N+](=O)[O-]` was over 20 µM.
Still for that read-out and setting: to `O=c1oc2ccc(OCc3ccccc3)cc2c(O)c1[N+](=O)[O-]` belongs 22 µM; to `O=c1oc2ccc(OCCc3ccccc3)cc2c(O)c1[N+](=O)[O-]`, 18 µM.
On the same count and under the same terms, to `O=c1oc2ccc(OCCCc3ccccc3)cc2c(O)c1[N+](=O)[O-]` belongs 5.5 µM.
The compound `O=c1oc2cc(OCc3ccccc3)ccc2c(O)c1[N+](=O)[O-]` gave an IC50 of 1.5 µM.
Same read-out and setting: to `O=c1oc2cc(OCCc3ccccc3)ccc2c(O)c1[N+](=O)[O-]` belongs 4.4 µM; to `O=c1oc2cc(OCCCc3ccccc3)ccc2c(O)c1[N+](=O)[O-]`, 7.8 µM.
On the same count and under the same terms, the value for `O=c1oc2cc(OCCCCc3ccccc3)ccc2c(O)c1[N+](=O)[O-]` was 4.5 µM; that for `O=c1oc2cc(OCCCCc3ccc(Cl)cc3)ccc2c(O)c1[N+](=O)[O-]` was 3.8 µM; that for `Cc1ccc(CCCCOc2ccc3c(O)c([N+](=O)[O-])c(=O)oc3c2)cc1` was 2.5 µM.
Same read-out and setting: to `Cc1cc(OCCCOc2ccccc2)cc2oc(=O)c([N+](=O)[O-])c(O)c12` belongs 5.2 µM.
In turn, `CCc1cc2c(O)c([N+](=O)[O-])c(=O)oc2cc1OCCCOc1ccccc1` gave an IC50 of over 10 µM.
On the same count and under the same terms, to `CCCc1c(OCCCOc2ccccc2)ccc2c(O)c([N+](=O)[O-])c(=O)oc12` belongs 0.54 µM; to `O=c1oc2cc(OCCCOc3ccc(F)cc3)ccc2c(O)c1[N+](=O)[O-]`, 1 µM; to `O=c1oc2cc(OCCCOc3ccc(Cl)cc3)ccc2c(O)c1[N+](=O)[O-]`, 4 µM.
Same read-out and setting: to `COc1ccc(OCCCOc2ccc3c(O)c([N+](=O)[O-])c(=O)oc3c2)cc1` belongs over 4 µM.
Still for that read-out and setting: the value for `CC(=O)c1ccc(OCCCOc2ccc3c(O)c([N+](=O)[O-])c(=O)oc3c2)cc1` was 6.1 µM.
`COC(=O)c1ccc(OCCCOc2ccc3c(O)c([N+](=O)[O-])c(=O)oc3c2)cc1` showed an IC50 of over 10 µM.
On the same count and under the same terms, to `N#Cc1ccc(OCCCOc2ccc3c(O)c([N+](=O)[O-])c(=O)oc3c2)cc1` belongs over 10 µM; to `O=c1oc2cc(OCCCOc3ccc(-c4ccccc4)cc3)ccc2c(O)c1[N+](=O)[O-]`, over 20 µM; to `Cc1ccc(OCCCOc2ccc3c(O)c([N+](=O)[O-])c(=O)oc3c2)cc1`, 4.5 µM.
On the same count and under the same terms, the value for `Cc1cccc(OCCCOc2ccc3c(O)c([N+](=O)[O-])c(=O)oc3c2)c1` was 4.4 µM; that for `Cc1ccccc1OCCCOc1ccc2c(O)c([N+](=O)[O-])c(=O)oc2c1` was 0.59 µM; that for `O=c1oc2cc(OCCCOc3ccc4c(c3)CCCC4)ccc2c(O)c1[N+](=O)[O-]` was over 2 µM.
Same read-out and setting: to `CC(=O)c1ccc(OCCCOc2ccc3c(O)c([N+](=O)[O-])c(=O)oc3c2)cc1O` belongs 2.8 µM.
As to `Cc1ccc(OCCCOc2ccc3c(O)c([N+](=O)[O-])c(=O)oc3c2)c([N+](=O)[O-])c1`, the IC50 was over 10 µM.
Compound `CCCc1c(OCCCOc2ccc3c(O)c([N+](=O)[O-])c(=O)oc3c2)ccc(C(C)=O)c1O` registered an IC50 of 0.1 µM.
Same read-out and setting: the value for `O=c1oc2cc(OCC(O)COc3ccccc3)ccc2c(O)c1[N+](=O)[O-]` (stereo unspecified) was 12 µM; that for `O=C(O)c1ccc(OCC(O)COc2ccc3c(O)c([N+](=O)[O-])c(=O)oc3c2)cc1` (stereo unspecified) was over 10 µM.
Take `CCc1ccccc1OCC(O)COc1ccc2c(O)c([N+](=O)[O-])c(=O)oc2c1` (stereo unspecified): half-maximal inhibition (IC50) was put at 2.7 µM.
For the compound `CCCc1ccccc1OCC(O)COc1ccc2c(O)c([N+](=O)[O-])c(=O)oc2c1` (stereo unspecified), the IC50 was 0.11 µM.
Same read-out and setting: to `CCCc1cc(F)ccc1OCC(O)COc1ccc2c(O)c([N+](=O)[O-])c(=O)oc2c1` (stereo unspecified) belongs 0.14 µM; to `CC(C)c1ccccc1OCC(O)COc1ccc2c(O)c([N+](=O)[O-])c(=O)oc2c1` (stereo unspecified), 0.16 µM; to `CCCc1cc(C(C)=O)ccc1OCC(O)COc1ccc2c(O)c([N+](=O)[O-])c(=O)oc2c1` (stereo unspecified), 0.7 µM.
The same measure, in the same setting: the value for `CC(=O)c1ccc(OCC(O)COc2ccc3c(O)c([N+](=O)[O-])c(=O)oc3c2)cc1O` (stereo unspecified) was over 20 µM; that for `CC(=O)c1ccc(OCC(O)COc2ccc3c(O)c([N+](=O)[O-])c(=O)oc3c2)c(C)c1O` (stereo unspecified) was 0.5 µM; that for `CCCc1c(OCC(O)COc2ccc3c(O)c([N+](=O)[O-])c(=O)oc3c2)ccc(C(C)=O)c1O` (stereo unspecified) was 0.08 µM.
The compound `CCCc1c(OCC(O)COc2ccc3c(O)c([N+](=O)[O-])c(=O)oc3c2)ccc(C(=O)CC)c1O` (stereo unspecified) returned an IC50 of 0.15 µM.
Same read-out and setting: to `CCc1cc(C(C)=O)c(O)cc1OCC(O)COc1ccc2c(O)c([N+](=O)[O-])c(=O)oc2c1` (stereo unspecified) belongs 3.5 µM; to `CCCc1c(OCC(O)COc2ccc3c(O)c([N+](=O)[O-])c(=O)oc3c2C)ccc(C(C)=O)c1O` (stereo unspecified), 0.025 µM; to `CCCc1c(O)c(C(C)=O)cc([N+](=O)[O-])c1OCC(O)COc1ccc2c(O)c([N+](=O)[O-])c(=O)oc2c1C` (stereo unspecified), 1.6 µM.
Consider `CCCc1c(OCC(O)COc2ccc3c(O)c([N+](=O)[O-])c(=O)oc3c2CC)ccc(C(C)=O)c1O` (stereo unspecified), for which the IC50 is 0.05 µM.
Turning to `CCCc1c(OCC(O)COc2ccc3c(O)c([N+](=O)[O-])c(=O)oc3c2CCC)ccc(C(C)=O)c1O` (stereo unspecified), the IC50 is 0.2 µM.
The same measure, in the same setting: to `CCCc1c(OCC(O)COc2ccc3c(=O)cc(C(=O)O)oc3c2CCC)ccc(C(C)=O)c1O` (stereo unspecified) [FPL-55712] belongs 0.17 µM.

The next assay has as its system Rattus norvegicus. Nature of the assay: Antiallergic activity against ip dosed passive peritoneal anaphylaxis rat model assessed as inhibition of histamine release in peritoneal fluid administered 30s prior to ovalbumin challenge measured per rat after 5 mins.
Conditions: not given
The assay is classed as functional. An outline of the steps:
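Rat anti-ovalbumin antiserum raised with Bordetella pertussis vaccine adjuvant; rats given 2 mL of 1:5 antiserum ip. 2 h later, Pontamine Sky Blue iv, then compound in 1 mL saline ip (saline controls), groups of 5–7, randomized. Challenge 30 s later ip with 5 mL Tyrode containing heparin 50 μg/mL and ovalbumin 0.4 mg/mL. Peritoneal fluid collected at 5 min for histamine. Dose reducing histamine to 50% of controls from log dose-response line, 95% confidence limits.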
Consider `O=c1oc2cc(OCCCOc3ccccc3)ccc2c(O)c1[N+](=O)[O-]`, for which the ED50 is reported as 2.1 nM.
The same measure, in the same setting: to `CCCc1c(OCCCOc2ccc3c(O)c([N+](=O)[O-])c(=O)oc3c2)ccc(C(C)=O)c1O` belongs 4.8 nM; to `CCCc1ccccc1OCC(O)COc1ccc2c(O)c([N+](=O)[O-])c(=O)oc2c1` (stereo unspecified), 1.1 nM; to `CCCc1cc(F)ccc1OCC(O)COc1ccc2c(O)c([N+](=O)[O-])c(=O)oc2c1` (stereo unspecified), 1.7 nM.
Same read-out and setting: the value for `CCCc1c(OCC(O)COc2ccc3c(O)c([N+](=O)[O-])c(=O)oc3c2)ccc(C(C)=O)c1O` (stereo unspecified) was 6.5 ×10⁻¹⁰ M; that for `CCCc1c(OCC(O)COc2ccc3c(O)c([N+](=O)[O-])c(=O)oc3c2C)ccc(C(C)=O)c1O` (stereo unspecified) was 2.4 nM; that for `CCCc1c(OCC(O)COc2ccc3c(O)c([N+](=O)[O-])c(=O)oc3c2CCC)ccc(C(C)=O)c1O` (stereo unspecified) was 6.2 ×10⁻¹⁰ M.
Same read-out and setting: the value for `O=C([O-])c1cc(=O)c2c(OCC(O)COc3cccc4oc(C(=O)[O-])cc(=O)c34)cccc2o1.[Na+].[Na+]` [CROMOLYN SODIUM] was 5.2 nM; that for `CCCc1c(OCC(O)COc2ccc3c(=O)cc(C(=O)O)oc3c2CCC)ccc(C(C)=O)c1O` (stereo unspecified) [FPL-55712] was 3.2 ×10⁻⁸ M.

The IC50 is the concentration needed to halve the response being measured. A low value points to inhibition by little substance.
